Laboratory results: ChEMBL document CHEMBL3046951, “Volatile constituents from the leaves of Callicarpa japonica Thunb. and their antibacterial activities” (2004)

How the values were obtained:
Salmonella typhimurium [1] = test: Antimicrobial activity against Salmonella enterica subsp. enterica serovar Typhimurium ATCC 14028 assessed as growth inhibition rate at 16.8 mg/l after 72 hr by spectrophotometry; type: functional; conditions: ATCC 14028, 72 h, read-out: GI
Summary of the method: (§1)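 Salmonella Typhimurium ATCC 14028 grown in nutrient broth at 30 °C, precultured 24 h, then subcultured 1:100 for 18 h before testing. Single volatile compounds (>95% pure) were added. OD was read every 24 h over 72 h in a Bioscreen C, with 10% Tween 80 as the comparison control.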

Bacillus cereus [2] = test: Antimicrobial activity against Bacillus cereus ATCC 11778 assessed as growth inhibition rate at 16.8 mg/l after 72 hr by spectrophotometry; type: functional; conditions: ATCC 11778, 72 h, read-out: GI
Summary of the method: (§2)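 Pure volatile compounds (purity >95%; one at 90%) were tested against B. cereus ATCC 11778. The strain was grown at 30 °C in nutrient broth for 24 h, then subcultured for 18 h. Optical density was read in a Bioscreen C every 24 h for 72 h, with 10% Tween 80 as the control.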

Escherichia coli [3] = test: Antimicrobial activity against Escherichia coli O157:H7 ATCC 43894 assessed as growth inhibition rate at 16.8 mg/l after 72 hr by spectrophotometry; type: functional; conditions: O157:H7 ATCC 43894, 72 h, read-out: GI
Staphylococcus aureus [4] = test: Antimicrobial activity against Staphylococcus aureus ATCC 25923 assessed as growth inhibition rate at 16.8 mg/l after 72 hr by spectrophotometry; type: functional; conditions: ATCC 25923, 72 h, read-out: GI
Vibrio parahaemolyticus [5] = test: Antimicrobial activity against Vibrio parahaemolyticus ATCC 33844 assessed as growth inhibition rate at 16.8 mg/l after 72 hr by spectrophotometry; type: functional; conditions: ATCC 33844, 72 h, read-out: GI
Listeria monocytogenes [6] = test: Antimicrobial activity against Listeria monocytogenes ATCC 19111 assessed as growth inhibition rate at 16.8 mg/l after 72 hr by spectrophotometry; type: functional; conditions: ATCC 19111, 72 h, read-out: GI
Summary of the method: (§3)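 L. monocytogenes was grown at 30 °C in tryptic soy broth, subcultured for 18 h, and exposed to pure volatile compounds (>95% purity). Growth was followed by Bioscreen C optical density every 24 h for 72 h against a 10% Tween 80 control.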

Vibrio parahaemolyticus [7] = test: Antimicrobial activity against Vibrio parahaemolyticus ATCC 33844 assessed as growth inhibition rate at 2.36 mg/l after 72 hr by spectrophotometry; type: functional; conditions: ATCC 33844, 72 h, read-out: GI
Bacillus cereus [8] = test: Antimicrobial activity against Bacillus cereus ATCC 11778 assessed as growth inhibition rate at 2.36 mg/l after 72 hr by spectrophotometry; type: functional; conditions: ATCC 11778, 72 h, read-out: GI; summary of the method: as §2
Listeria monocytogenes [9] = test: Antimicrobial activity against Listeria monocytogenes ATCC 19111 assessed as growth inhibition rate at 2.36 mg/l after 72 hr by spectrophotometry; type: functional; conditions: ATCC 19111, 72 h, read-out: GI; summary of the method: as §3
Staphylococcus aureus [10] = test: Antimicrobial activity against Staphylococcus aureus ATCC 25923 assessed as growth inhibition rate at 2.36 mg/l after 72 hr by spectrophotometry; type: functional; conditions: ATCC 25923, 72 h, read-out: GI
Salmonella typhimurium [11] = test: Antimicrobial activity against Salmonella enterica subsp. enterica serovar Typhimurium ATCC 14028 assessed as growth inhibition rate at 2.36 mg/l after 72 hr by spectrophotometry; type: functional; conditions: ATCC 14028, 72 h, read-out: GI; summary of the method: as §1
Escherichia coli [12] = test: Antimicrobial activity against Escherichia coli O157:H7 ATCC 43894 assessed as growth inhibition rate at 2.36 mg/l after 72 hr by spectrophotometry; type: functional; conditions: O157:H7 ATCC 43894, 72 h, read-out: GI
Bacillus cereus [13] = test: Antimicrobial activity against Bacillus cereus ATCC 11778 assessed as growth inhibition rate at 1.84 mg/l after 72 hr by spectrophotometry; type: functional; conditions: ATCC 11778, 72 h, read-out: GI; summary of the method: as §2
Vibrio parahaemolyticus [14] = test: Antimicrobial activity against Vibrio parahaemolyticus ATCC 33844 assessed as growth inhibition rate at 1.84 mg/l after 72 hr by spectrophotometry; type: functional; conditions: ATCC 33844, 72 h, read-out: GI
Escherichia coli [15] = test: Antimicrobial activity against Escherichia coli O157:H7 ATCC 43894 assessed as growth inhibition rate at 1.84 mg/l after 72 hr by spectrophotometry; type: functional; conditions: O157:H7 ATCC 43894, 72 h, read-out: GI
Listeria monocytogenes [16] = test: Antimicrobial activity against Listeria monocytogenes ATCC 19111 assessed as growth inhibition rate at 1.84 mg/l after 72 hr by spectrophotometry; type: functional; conditions: ATCC 19111, 72 h, read-out: GI; summary of the method: as §3
Salmonella typhimurium [17] = test: Antimicrobial activity against Salmonella enterica subsp. enterica serovar Typhimurium ATCC 14028 assessed as growth inhibition rate at 1.84 mg/l after 72 hr by spectrophotometry; type: functional; conditions: ATCC 14028, 72 h, read-out: GI; summary of the method: as §1
Staphylococcus aureus [18] = test: Antimicrobial activity against Staphylococcus aureus ATCC 25923 assessed as growth inhibition rate at 1.84 mg/l after 72 hr by spectrophotometry; type: functional; conditions: ATCC 25923, 72 h, read-out: GI
Vibrio parahaemolyticus [19] = test: microbe, parasite or virus in culture; conditions: ATCC 33844, 72 h, read-out: GI
Bacillus cereus [20] = test: microbe, parasite or virus in culture; conditions: ATCC 11778, 72 h, read-out: GI
Listeria monocytogenes [21] = test: microbe, parasite or virus in culture; conditions: ATCC 19111, 72 h, read-out: GI
Staphylococcus aureus [22] = test: microbe, parasite or virus in culture; conditions: ATCC 25923, 72 h, read-out: GI
Escherichia coli [23] = test: microbe, parasite or virus in culture; conditions: O157:H7 ATCC 43894, 72 h, read-out: GI
Salmonella typhimurium [24] = test: microbe, parasite or virus in culture; conditions: Salmonella enterica, ATCC 14028, 72 h, read-out: GI
Listeria monocytogenes [25] = test: Antimicrobial activity against Listeria monocytogenes ATCC 19111 assessed as growth inhibition rate at 1.96 mg/l after 72 hr by spectrophotometry; type: functional; conditions: ATCC 19111, 72 h, read-out: GI
Summary of the method: (§4)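 Authentic volatiles (>95% purity; 2,4-heptadienal 90%) tested against 18 h subcultures. Growth media: E. coli O157:H7 and S. aureus in tryptic soy broth at 37 °C; L. monocytogenes in tryptic soy broth at 30 °C; V. parahaemolyticus in tryptic soy broth + 3% NaCl at 37 °C; S. typhimurium in nutrient broth at 30 °C. Bioscreen C OD every 24 h for 72 h versus 10% Tween 80 control.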

Escherichia coli [26] = test: Antimicrobial activity against Escherichia coli O157:H7 ATCC 43894 assessed as growth inhibition rate at 1.96 mg/l after 72 hr by spectrophotometry; type: functional; conditions: O157:H7 ATCC 43894, 72 h, read-out: GI
Bacillus cereus [27] = test: Antimicrobial activity against Bacillus cereus ATCC 11778 assessed as growth inhibition rate at 1.96 mg/l after 72 hr by spectrophotometry; type: functional; conditions: ATCC 11778, 72 h, read-out: GI
Summary of the method: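 Pure volatile compounds (>95% purity; 2,4-heptadienal 90%) identified in the leaf extract were tested against B. cereus ATCC 11778 in nutrient broth at 30 °C. The inoculum was grown 24 h, then subcultured (0.1 mL into 9.9 mL) for 18 h. Optical density was read in a Bioscreen C every 24 h for 72 h against a 10% Tween 80 control.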

Staphylococcus aureus [28] = test: Antimicrobial activity against Staphylococcus aureus ATCC 25923 assessed as growth inhibition rate at 1.96 mg/l after 72 hr by spectrophotometry; type: functional; conditions: ATCC 25923, 72 h, read-out: GI; summary of the method: as §4
Vibrio parahaemolyticus [29] = test: Antimicrobial activity against Vibrio parahaemolyticus ATCC 33844 assessed as growth inhibition rate at 1.96 mg/l after 72 hr by spectrophotometry; type: functional; conditions: ATCC 33844, 72 h, read-out: GI; summary of the method: as §4

CCCCCC=O [HEXANAL]
inhibition of growth at 16.8 µg/mL (Salmonella typhimurium [1]): 39.1% | inhibition of growth at 16.8 µg/mL (Bacillus cereus [2]): 19.3% | inhibition of growth at 16.8 µg/mL (Escherichia coli [3]): 41.5% | inhibition of growth at 16.8 µg/mL (Staphylococcus aureus [4]): 11.3% | inhibition of growth at 16.8 µg/mL (Vibrio parahaemolyticus [5]): 57.8% | inhibition of growth at 16.8 µg/mL (Listeria monocytogenes [6]): 14.4%

CCCCC=O [PENTANAL]
inhibition of growth at 2.36 µg/mL (Vibrio parahaemolyticus [7]): 0% | inhibition of growth at 2.36 µg/mL (Bacillus cereus [8]): 11.3% | inhibition of growth at 2.36 µg/mL (Listeria monocytogenes [9]): 0% | inhibition of growth at 2.36 µg/mL (Staphylococcus aureus [10]): 6.3% | inhibition of growth at 2.36 µg/mL (Salmonella typhimurium [11]): 4.2% | inhibition of growth at 2.36 µg/mL (Escherichia coli [12]): 0%

CC/C=C/C=O [PENTENAL]
inhibition of growth at 1.84 µg/mL (Bacillus cereus [13]): 27.4% | inhibition of growth at 1.84 µg/mL (Vibrio parahaemolyticus [14]): 40.7% | inhibition of growth at 1.84 µg/mL (Escherichia coli [15]): 11% | inhibition of growth at 1.84 µg/mL (Listeria monocytogenes [16]): 16.9% | inhibition of growth at 1.84 µg/mL (Salmonella typhimurium [17]): 39.6% | inhibition of growth at 1.84 µg/mL (Staphylococcus aureus [18]): 12.2%

CCCO [PROPANOL]
inhibition of growth at 1.76 µg/mL (Vibrio parahaemolyticus [19]): 0% | inhibition of growth at 1.76 µg/mL (Bacillus cereus [20]): 0% | inhibition of growth at 1.76 µg/mL (Listeria monocytogenes [21]): 0% | inhibition of growth at 1.76 µg/mL (Staphylococcus aureus [22]): 6.1% | inhibition of growth at 1.76 µg/mL (Escherichia coli [23]): 0% | inhibition of growth at 1.76 µg/mL (Salmonella typhimurium [24]): 2.6%

Cc1ccccc1 [TOLUENE]
inhibition of growth at 1.96 µg/mL (Listeria monocytogenes [25]): 0% | inhibition of growth at 1.96 µg/mL (Escherichia coli [26]): 0% | inhibition of growth at 1.96 µg/mL (Bacillus cereus [27]): 0% | inhibition of growth at 1.96 µg/mL (Staphylococcus aureus [28]): 1.8% | inhibition of growth at 1.96 µg/mL (Vibrio parahaemolyticus [29]): 1.6%
